Data on 16 compounds can be found in ChEMBL document CHEMBL4706597, “Structure-guided optimization and mechanistic study of a class of quinazolinone-threonine hybrids as antibacterial ThrRS inhibitors” (Eur J Med Chem, 2020).

Converted amounts (≈) assume the structure as drawn. The source made the active and inactive calls.

In one test the test system is Pseudomonas aeruginosa. Put plainly: Antibacterial activity against Pseudomonas aeruginosa ATCC 27853 assessed as reduction in bacterial growth incubated for 18 hrs by CLSI based broth microdilution assay. Format: functional. Put shortly: (§1)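 Broth microdilution per CLSI; compounds in 2-fold dilutions starting from 256 μg/mL. Defined medium: M9 with 0.4% glucose plus 100 μM of all canonical amino acids. MIC read as growth end point.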
In general terms: Broth dilution looks for growth in wells or tubes with falling amounts of substance.

Test [1] can be described thus: Binding affinity to Salmonella enterica Threonyl-tRNA synthetase at 200 uM by isothermal titration calorimetry. In short, it runs like this:
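ITC: 20 μM SeThrRS in cell, 200 μM ligand in syringe, both in 20 mM HEPES pH 7.5, 150 mM NaCl. First injection 5 μL, then 24 × 10 μL at 180 s spacing. Ligand-into-buffer isotherm subtracted as baseline; one-site model fit gives Kd, ΔH, ΔS, N.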
On the technique in general: Isothermal titration calorimetry measures the heat released or taken up as one component is titrated into another.

The test system of another test is Escherichia coli. Nature of the test: Antibacterial activity against Escherichia coli ATCC 25922 assessed as reduction in bacterial growth incubated for 18 hrs by CLSI based broth microdilution assay. It counts as functional. In short, it runs like this: as §1
For test [2], the system named is Salmonella enterica. Put plainly: Potency index, ratio of IC50 of parent compound to IC50 of compound for inhibition of Salmonella enterica Threonyl-tRNA synthetase assessed as reduction in aminoacylation activity using L-threonine as substrate incubated for 3 hrs by Kinase-glo luminescence assay. In general terms: In Kinase-Glo more light means more ATP remaining.

Test [3] deals with Staphylococcus aureus. Put plainly: Antibacterial activity against Staphylococcus aureus ATCC 29213 assessed as reduction in bacterial growth incubated for 18 hrs by CLSI based broth microdilution assay. It counts as functional. In short, it runs like this: as §1
Test [4] concerns Staphylococcus aureus. Put plainly: Antibacterial activity against methicillin-resistant Staphylococcus aureus R3708 assessed as reduction in bacterial growth incubated for 18 hrs by CLSI based broth microdilution assay. It counts as functional. In short, it runs like this: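 Broth microdilution under CLSI conditions, with 2-fold compound dilutions starting at 256 μg/mL. Medium was M9 with 0.4% glucose, supplemented with 100 μM of all canonical amino acids.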

The subject of test [5] is Salmonella enterica. Nature of the test: Inhibition of Salmonella enterica Threonyl-tRNA synthetase assessed as reduction in aminoacylation activity at 100 uM using L-threonine as substrate incubated for 3 hrs by Kinase-glo luminescence assay relative to control. Put shortly:
(§2)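 3 h at room temperature, stopped with Kinase-Glo, luminescence read. Inhibition % = (RLU compound − RLU blank)/(RLU no-enzyme − RLU blank) × 100, at 100 μM compound. IC50 run for compounds above 50% inhibition at 100 μM, fitted as 100/(1+([I]/IC50)^B). Mean of three independent assays.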

Test [6] relates to Salmonella enterica. Nature of the test: Inhibition of Salmonella enterica Threonyl-tRNA synthetase assessed as reduction in aminoacylation activity at 10 uM using increasing concentration of L-threonine as substrate incubated for 3 hrs by Kinase-glo luminescence assay. In short, it runs like this: (§3)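 Aminoacylation by SeThrRS followed as ATP consumption (Kinase-Glo luminescence) after 3 h at room temperature. Inhibitor held at 10 μM while one substrate (L-Thr, tRNA^Thr or ATP, per line) was raised stepwise to test competition. Other components as in the standard assay.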

Test [7] relates to Salmonella enterica. Put plainly: Inhibition of Salmonella enterica Threonyl-tRNA synthetase assessed as reduction in aminoacylation activity at 10 uM using increasing concentration of ATP as substrate incubated for 3 hrs by Kinase-glo luminescence assay. Put shortly:
as §3

A short description of test [8]: Inhibition of Salmonella enterica Threonyl-tRNA synthetase assessed as reduction in aminoacylation activity using L-threonine as substrate incubated for 3 hrs by Kinase-glo luminescence assay. In short, it runs like this:
as §2

In test [9] the test system is Salmonella enterica. Put plainly: Antibacterial activity against Salmonella enterica 87 assessed as reduction in bacterial growth incubated for 18 hrs by CLSI based broth microdilution assay. Format: functional. Put shortly: as §1
For test [10], the system named is Salmonella enterica. Put plainly: Inhibition of Salmonella enterica Threonyl-tRNA synthetase assessed as reduction in aminoacylation activity at 10 uM using increasing concentration of t-RNAthr as substrate incubated for 3 hrs by Kinase-glo luminescence assay. In short, it runs like this:
as §3

The subject of a further test is Enterococcus faecalis. Nature of the test: Antibacterial activity against Enterococcus faecalis ATCC 29212 assessed as reduction in bacterial growth incubated for 18 hrs by CLSI based broth microdilution assay. It counts as functional. In short, it runs like this: as §1
The test system of test [11] is Salmonella enterica. Nature of the test: Binding affinity to Salmonella enterica Threonyl-tRNA synthetase assessed as change in melting temperature at 0.5 mM incubated for 10 mins by SYPRO orange dye-based thermal shift assay. In short, it runs like this: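 SeThrRS 8 μM in 100 mM HEPES pH 7.5, 150 mM NaCl, 4× SYPRO orange, with 0.5 mM compound or 0.5% DMSO blank; 25 °C for 10 min, then ramped 25 to 95 °C at 1 °C/min, fluorescence read every 30 s. Tm fitted from melt curve; ΔTm = with minus without compound; mean of three independent experiments.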

What is called MIC is the smallest concentration in the dilution series that meets the test's criterion for growth inhibition. A word on the Kd: it is the equilibrium constant for the complex coming apart. Low readings indicate higher affinity, high ones lower affinity. Usually inhibition stands for the drop in the measured response relative to a control, in per cent. The term IC50 denotes the concentration that inhibits the measured activity by half. For orientation: ΔTm means the change in melting temperature against a reference sample.

For `CN[C@H](C(=O)NC/C=C/Cn1cnc2cc(Cl)c(Cl)cc2c1=O)[C@@H](C)O`, the MIC was found to be 32 µg/mL (≈ 80.1 µM) with Pseudomonas aeruginosa; 16 µg/mL (≈ 40.1 µM) in the test with Escherichia coli; 32 µg/mL (≈ 80.1 µM) in the test with Staphylococcus aureus [3]; 32 µg/mL (≈ 80.1 µM) with Staphylococcus aureus [4]; 16 µg/mL (≈ 40.1 µM) with Salmonella enterica [9]; 32 µg/mL (≈ 80.1 µM) in the test with Enterococcus faecalis. The compound further showed a Kd in test [1] of 400 nM. Besides, in the test with Salmonella enterica [2], the Ratio IC50 was found to be 3. The inhibition in the test with Salmonella enterica [5] was determined as 100%. Further, the inhibition result with Salmonella enterica [6], with Salmonella enterica [7] and in the test with Salmonella enterica [10] was “Active” in each case. Further, the IC50 in [8] turned out to be 500 nM. For the same compound, the ΔTm in the test with Salmonella enterica [11] came out at 28.4 °C.

Take `C[C@@H](O)[C@H](N)C(=O)NS(=O)(=O)c1cccc(-c2ccc3[nH]ncc3c2)c1`: the MIC in the test with Pseudomonas aeruginosa, in the test on Escherichia coli, in the test with Staphylococcus aureus [3], with Staphylococcus aureus [4], in the test on Salmonella enterica [9] and with Enterococcus faecalis was above 256 µg/mL throughout.

As to `O=C1CC[C@@H](C(=O)NC/C=C/Cn2cnc3cc(Cl)c(Cl)cc3c2=O)N1`, the inhibition in the test with Salmonella enterica [5] turned out to be 5%. Besides, the ΔTm in the test on Salmonella enterica [11] was -0.4 °C.

For `CCO[C@H](C)[C@H](N)C(=O)NC/C=C/Cn1cnc2cc(Cl)c(Cl)cc2c1=O`, in the test on Salmonella enterica [5], the inhibition was determined as 4%. Moreover, in the test with Salmonella enterica [11], the ΔTm came out at 0.2 °C.

Turning to `CC(C)(O)[C@H](N)C(=O)NC/C=C/Cn1cnc2cc(Cl)c(Cl)cc2c1=O`, in the test with Salmonella enterica [5], the inhibition turned out to be 0%. Besides, the ΔTm in the test on Salmonella enterica [11] came to 0.9 °C.

Consider `CC1(C)S[C@@H]2[C@H](NC(=O)[C@H](N)c3ccccc3)C(=O)N2[C@H]1C(=O)O` [AMPICILLIN], for which the MIC is 0.5 µg/mL (≈ 1.43 µM) in the test with Pseudomonas aeruginosa, 1 µg/mL (≈ 2.86 µM) in the test on Escherichia coli and 1 µg/mL (≈ 2.86 µM) in the test with Salmonella enterica [9].

Consider `N[C@@H](CO)C(=O)NC/C=C/Cn1cnc2cc(Cl)c(Cl)cc2c1=O`, for which the inhibition with Salmonella enterica [5] was 2%. Besides, in the test on Salmonella enterica [11], the thermal shift (ΔTm) worked out at 0.6 °C.

With `C[C@H](O)[C@@H](N)C(=O)NC/C=C/Cn1cnc2cc(Cl)c(Cl)cc2c1=O`, the inhibition in the test with Salmonella enterica [5] turned out to be 6%. The shift in melting temperature (ΔTm) in the test with Salmonella enterica [11] worked out at 0.6 °C.

On to `O=C1CC[C@H](C(=O)NC/C=C/Cn2cnc3cc(Cl)c(Cl)cc3c2=O)N1`, for which the inhibition in the test on Salmonella enterica [5] was found to be 0%. Besides, the shift in melting temperature (ΔTm) in the test on Salmonella enterica [11] is -0.2 °C.

Take `CN[C@H](CC(C)C)C(=O)N[C@H]1C(=O)N[C@@H](CC(N)=O)C(=O)N[C@H]2C(=O)N[C@H]3C(=O)N[C@H](C(=O)N[C@H](C(=O)O)c4cc(O)cc(O)c4-c4cc3ccc4O)[C@H](O)c3ccc(c(Cl)c3)Oc3cc2cc(c3O[C@@H]2O[C@H](CO)[C@@H](O)[C@H](O)[C@H]2O[C@H]2C[C@](C)(N)[C@H](O)[C@H](C)O2)Oc2ccc(cc2Cl)[C@H]1O` [VANCOMYCIN]: the MIC with Enterococcus faecalis came out at 2 µg/mL (≈ 1.38 µM).

`C=CCN[C@H](C(=O)NC/C=C/Cn1cnc2cc(Cl)c(Cl)cc2c1=O)[C@@H](C)O`: in the test with Salmonella enterica [5], the inhibition amounted to 100%. In addition, the IC50 in test [8] turned out to be 1200 nM. Also, in the test with Salmonella enterica [11], the ΔTm was 22.1 °C.

As to `C[C@@H](O)[C@H](NCC#N)C(=O)NC/C=C/Cn1cnc2cc(Cl)c(Cl)cc2c1=O`, the inhibition in the test on Salmonella enterica [5] is 93%. In addition, the 50% inhibitory concentration (IC50) in [8] amounted to 9600 nM. Moreover, the ΔTm in the test on Salmonella enterica [11] amounted to 18.8 °C.

Regarding `O=C(CC1NCCCC1O)Cn1cnc2cc(Br)c(Cl)cc2c1=O` (stereo unspecified) [HALOFUGINONE], the MIC is 64 µg/mL (≈ 154 µM) in the test on Pseudomonas aeruginosa; 128 µg/mL (≈ 309 µM) with Escherichia coli; 64 µg/mL (≈ 154 µM) in the test on Staphylococcus aureus [3]; 64 µg/mL (≈ 154 µM) in the test with Staphylococcus aureus [4]; 64 µg/mL (≈ 154 µM) in the test on Salmonella enterica [9]; 128 µg/mL (≈ 309 µM) with Enterococcus faecalis. In the test on Salmonella enterica [5], the inhibition worked out at 4%. In addition, the ΔTm in the test with Salmonella enterica [11] is -1.5 °C.

Take `C[C@@H](O)[C@H](NCCF)C(=O)NC/C=C/Cn1cnc2cc(Cl)c(Cl)cc2c1=O`: the MIC with Pseudomonas aeruginosa was 64 µg/mL (≈ 148 µM); with Escherichia coli, 32 µg/mL (≈ 74.2 µM); in the test with Staphylococcus aureus [3], 32 µg/mL (≈ 74.2 µM); in the test with Staphylococcus aureus [4], 64 µg/mL (≈ 148 µM); in the test on Salmonella enterica [9] it was 32 µg/mL (≈ 74.2 µM); with Enterococcus faecalis, 32 µg/mL (≈ 74.2 µM). For the same compound, in the test on Salmonella enterica [5], the inhibition amounted to 99%. In addition, the IC50 in test [8] is 2500 nM. Further, the ΔTm in the test on Salmonella enterica [11] is 19.1 °C.

On to `CCN[C@H](C(=O)NC/C=C/Cn1cnc2cc(Cl)c(Cl)cc2c1=O)[C@@H](C)O`, for which the MIC is 32 µg/mL (≈ 77.4 µM) in the test on Pseudomonas aeruginosa; 16 µg/mL (≈ 38.7 µM) in the test on Escherichia coli; 64 µg/mL (≈ 155 µM) in the test on Staphylococcus aureus [3]; 32 µg/mL (≈ 77.4 µM) in the test with Staphylococcus aureus [4]; 32 µg/mL (≈ 77.4 µM) with Salmonella enterica [9]; 32 µg/mL (≈ 77.4 µM) in the test with Enterococcus faecalis. Besides, in the test on Salmonella enterica [5], the inhibition came out at 100%. The IC50 in [8] came to 960 nM. For the same compound, in the test with Salmonella enterica [11], the ΔTm stood at 22.5 °C.

As to `CC(C)N[C@H](C(=O)NC/C=C/Cn1cnc2cc(Cl)c(Cl)cc2c1=O)[C@@H](C)O`, in the test on Salmonella enterica [5], the inhibition is 63%. Further, in test [8], the IC50 came to 49300 nM. Further, the ΔTm in the test on Salmonella enterica [11] was 14.1 °C.
